# Results: ChEMBL document CHEMBL4689842, “EUbOPEN Chemogenomics Library wave 1” (2021)
# System: U2OS
# Experiment: Multiplex assay against U2OS
# Format: toxicity, cell-based
# Details: human
# Method in brief: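 Hoechst33342, BioTracker Green Microtubule Cytoskeleton Dye, MitoTracker Red and Annexin V Alexa Fluor 680 were added to live cells at seeding, and imaging on a CQ1 microscope at 37°C and 5% CO2 followed compound addition. Gating by CellPathfinder machine learning separated cells into Hoechst high-intensity objects or normal cells, then normal cells into healthy, pyknosed or fragmented nuclei, then pyknosed cells into mitotic or apoptotic. Per cents of healthy-nucleus cells are reported for the tubulin, mitochondrial-mass and membrane-permeability phenotypes.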
# [1] = 12 h, 1 µM, compound concentration 1 uM, replicate 1
# [2] = 12 h, 1 µM, compound concentration 1 uM, replicate 2
# [3] = 12 h, 10 µM, compound concentration 10 uM, replicate 1
# [4] = 12 h, 10 µM, compound concentration 10 uM, replicate 2
# [5] = 24 h, 1 µM, compound concentration 1 uM, replicate 1
# [6] = 24 h, 1 µM, compound concentration 1 uM, replicate 2
# [7] = 24 h, 10 µM, compound concentration 10 uM, replicate 1
# [8] = 24 h, 10 µM, compound concentration 10 uM, replicate 2
# [9] = 48 h, 1 µM, compound concentration 1 uM, replicate 1
# [10] = 48 h, 1 µM, compound concentration 1 uM, replicate 2
# [11] = 48 h, 10 µM, compound concentration 10 uM, replicate 1
# [12] = 48 h, 10 µM, compound concentration 10 uM, replicate 2
smiles,measurement,setting,value
CC(C)NC(=O)N1CC[C@H](NC2=Nc3cc(F)ccc3N(CC(F)F)c3ccc(Cl)cc32)C1,Population Apoptotic (%),[1],50%
same,Population Fragmented Nuclei (%),[1],11%
same,Population Healthy Nuclei (%),[1],75%
same,Population Hoechst High Intensity Objects (%),[1],7%
same,Population Membrane Permeable-Phenotype (%),[1],7%
same,Population Mitochondria Different-Phenotype (%),[1],8%
same,Population Mitotic Cells (%),[1],50%
same,Population Normal (%),[1],92%
same,Population Pyknosed Nuclei (%),[1],13%
same,Population Tubulin-Different-Phenotype (%),[1],19%
same,Total Cell Count,[1],469
same,Population Apoptotic (%),[2],33%
same,Population Fragmented Nuclei (%),[2],5%
same,Population Healthy Nuclei (%),[2],89%
same,Population Hoechst High Intensity Objects (%),[2],9%
same,Population Membrane Permeable-Phenotype (%),[2],4%
same,Population Mitochondria Different-Phenotype (%),[2],18%
same,Population Mitotic Cells (%),[2],66%
same,Population Normal (%),[2],90%
same,Population Pyknosed Nuclei (%),[2],5%
same,Population Tubulin-Different-Phenotype (%),[2],14%
same,Total Cell Count,[2],293
same,Population Apoptotic (%),[3],47%
same,Population Fragmented Nuclei (%),[3],11%
same,Population Healthy Nuclei (%),[3],72%
same,Population Hoechst High Intensity Objects (%),[3],11%
same,Population Membrane Permeable-Phenotype (%),[3],4%
same,Population Mitochondria Different-Phenotype (%),[3],52%
same,Population Mitotic Cells (%),[3],52%
same,Population Normal (%),[3],88%
same,Population Pyknosed Nuclei (%),[3],15%
same,Population Tubulin-Different-Phenotype (%),[3],89%
same,Total Cell Count,[3],96
same,Population Apoptotic (%),[4],0%
same,Population Fragmented Nuclei (%),[4],6%
same,Population Healthy Nuclei (%),[4],81%
same,Population Hoechst High Intensity Objects (%),[4],13%
same,Population Membrane Permeable-Phenotype (%),[4],13%
same,Population Mitochondria Different-Phenotype (%),[4],63%
same,Population Mitotic Cells (%),[4],100%
same,Population Normal (%),[4],86%
same,Population Pyknosed Nuclei (%),[4],11%
same,Population Tubulin-Different-Phenotype (%),[4],58%
same,Total Cell Count,[4],62
same,Population Apoptotic (%),[5],53%
same,Population Fragmented Nuclei (%),[5],9%
same,Population Healthy Nuclei (%),[5],78%
same,Population Hoechst High Intensity Objects (%),[5],6%
same,Population Membrane Permeable-Phenotype (%),[5],10%
same,Population Mitochondria Different-Phenotype (%),[5],28%
same,Population Mitotic Cells (%),[5],46%
same,Population Normal (%),[5],93%
same,Population Pyknosed Nuclei (%),[5],12%
same,Population Tubulin-Different-Phenotype (%),[5],21%
same,Total Cell Count,[5],453
same,Population Apoptotic (%),[6],50%
same,Population Fragmented Nuclei (%),[6],5%
same,Population Healthy Nuclei (%),[6],88%
same,Population Membrane Permeable-Phenotype (%),[6],6%
same,Population Mitochondria Different-Phenotype (%),[6],19%
same,Population Mitotic Cells (%),[6],50%
same,Population Pyknosed Nuclei (%),[6],5%
same,Population Tubulin-Different-Phenotype (%),[6],9%
same,Total Cell Count,[6],281
same,Population Apoptotic (%),[7],56%
same,Population Fragmented Nuclei (%),[7],14%
same,Population Healthy Nuclei (%),[7],61%
same,Population Hoechst High Intensity Objects (%),[7],6%
same,Population Membrane Permeable-Phenotype (%),[7],15%
same,Population Mitochondria Different-Phenotype (%),[7],61%
same,Population Mitotic Cells (%),[7],43%
same,Population Normal (%),[7],93%
same,Population Pyknosed Nuclei (%),[7],23%
same,Population Tubulin-Different-Phenotype (%),[7],79%
same,Total Cell Count,[7],112
same,Population Apoptotic (%),[8],83%
same,Population Fragmented Nuclei (%),[8],13%
same,Population Healthy Nuclei (%),[8],73%
same,Population Hoechst High Intensity Objects (%),[8],10%
same,Population Membrane Permeable-Phenotype (%),[8],6%
same,Population Mitochondria Different-Phenotype (%),[8],57%
same,Population Mitotic Cells (%),[8],16%
same,Population Normal (%),[8],90%
same,Population Pyknosed Nuclei (%),[8],13%
same,Population Tubulin-Different-Phenotype (%),[8],51%
same,Total Cell Count,[8],75
same,Population Apoptotic (%),[9],52%
same,Population Fragmented Nuclei (%),[9],10%
same,Population Healthy Nuclei (%),[9],77%
same,Population Membrane Permeable-Phenotype (%),[9],3%
same,Population Mitochondria Different-Phenotype (%),[9],23%
same,Population Mitotic Cells (%),[9],47%
same,Population Pyknosed Nuclei (%),[9],11%
same,Population Tubulin-Different-Phenotype (%),[9],23%
same,Total Cell Count,[9],499
same,Population Apoptotic (%),[10],25%
same,Population Fragmented Nuclei (%),[10],4%
same,Population Healthy Nuclei (%),[10],87%
same,Population Hoechst High Intensity Objects (%),[10],6%
same,Population Membrane Permeable-Phenotype (%),[10],10%
same,Population Mitochondria Different-Phenotype (%),[10],26%
same,Population Mitotic Cells (%),[10],75%
same,Population Normal (%),[10],93%
same,Population Pyknosed Nuclei (%),[10],7%
same,Population Tubulin-Different-Phenotype (%),[10],22%
same,Total Cell Count,[10],259
same,Population Apoptotic (%),[11],82%
same,Population Fragmented Nuclei (%),[11],23%
same,Population Healthy Nuclei (%),[11],47%
same,Population Hoechst High Intensity Objects (%),[11],6%
same,Population Membrane Permeable-Phenotype (%),[11],20%
same,Population Mitochondria Different-Phenotype (%),[11],44%
same,Population Mitotic Cells (%),[11],17%
same,Population Normal (%),[11],93%
same,Population Pyknosed Nuclei (%),[11],29%
same,Population Tubulin-Different-Phenotype (%),[11],76%
same,Total Cell Count,[11],160
same,Population Apoptotic (%),[12],69%
same,Population Fragmented Nuclei (%),[12],13%
same,Population Healthy Nuclei (%),[12],60%
same,Population Hoechst High Intensity Objects (%),[12],13%
same,Population Membrane Permeable-Phenotype (%),[12],41%
same,Population Mitochondria Different-Phenotype (%),[12],61%
same,Population Mitotic Cells (%),[12],30%
same,Population Normal (%),[12],86%
same,Population Pyknosed Nuclei (%),[12],25%
same,Population Tubulin-Different-Phenotype (%),[12],58%
same,Total Cell Count,[12],115
